Values after ≈ are worked out from the molar mass of the structure shown. Active and inactive are the calls of the source. The rule behind the calls is not given here.
What was measured:
Rattus norvegicus [1] = assay: Anxiolytic-like activity in Sprague-Dawley rat vogel conflict model assessed as increase in number of shocks at 1 mg/kg, po after 1 hr; type: functional, organism-based; set-up: dose 1 mg/kg
Rattus norvegicus [2] = species on record: Rattus norvegicus; assay: Displacement of [3H]flumazenil from Sprague-Dawley rat cerebral cortex CBR at 10 uM after 1 hr by liquid scintillation counting analysis; type: tissue-based
[3] = target: Vasopressin V1b receptor (Homo sapiens) (UniProt P47901); assay: Binding affinity to human vasopressin V1B receptor at 10 uM by radioligand binding assay
In short: (§1)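 Radioligand binding profiling panel across receptors and transporters linked to CNS, cardiovascular and pulmonary adverse events. Each target was tested once at 10 μM, run in duplicate.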

[4] = target: Vasopressin V1a receptor (Homo sapiens) (UniProt P37288); assay: Binding affinity to human vasopressin V1A receptor at 10 uM by radioligand binding assay; in short: as §1
[5] = target: Sodium-dependent noradrenaline transporter (Homo sapiens) (UniProt P23975); assay: Binding affinity to human norepinephrine transporter at 10 uM by radioligand binding assay; in short: as §1
[6] = target: Sodium-dependent dopamine transporter (Homo sapiens) (UniProt Q01959); assay: Binding affinity to human dopamine transporter at 10 uM by radioligand binding assay; in short: as §1
[7] = target: Somatostatin receptor type 2 (Homo sapiens) (UniProt P30874); assay: Binding affinity to human somatostatin sst2 receptor at 10 uM by radioligand binding assay; in short: as §1
[8] = target: Substance-P receptor (Homo sapiens) (UniProt P25103); assay: Binding affinity to human tachykinin NK1 receptor at 10 uM by radioligand binding assay; in short: as §1
Sequence of Substance-P receptor (Homo sapiens) (P25103 whole entry): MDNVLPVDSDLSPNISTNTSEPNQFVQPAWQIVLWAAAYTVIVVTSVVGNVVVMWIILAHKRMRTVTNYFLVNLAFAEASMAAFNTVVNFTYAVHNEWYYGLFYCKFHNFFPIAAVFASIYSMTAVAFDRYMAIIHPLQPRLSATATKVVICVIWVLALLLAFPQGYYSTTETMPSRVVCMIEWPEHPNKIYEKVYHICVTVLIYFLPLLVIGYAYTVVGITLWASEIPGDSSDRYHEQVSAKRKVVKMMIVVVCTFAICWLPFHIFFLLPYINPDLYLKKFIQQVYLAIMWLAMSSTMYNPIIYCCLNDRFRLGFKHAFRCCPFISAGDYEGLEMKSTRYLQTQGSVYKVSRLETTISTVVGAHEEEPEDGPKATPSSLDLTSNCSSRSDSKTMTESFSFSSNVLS

[9] = target: Sigma non-opioid intracellular receptor 1 (Homo sapiens) (UniProt Q99720); assay: Binding affinity to human sigma1 receptor at 10 uM by radioligand binding assay; in short: as §1
[10] = target: 5-hydroxytryptamine receptor 6 (Homo sapiens) (UniProt P50406); assay: Binding affinity to human serotonin 5HT6 receptor at 10 uM by radioligand binding assay; in short: as §1
Sequence of 5-hydroxytryptamine receptor 6 (Homo sapiens) (P50406 whole entry): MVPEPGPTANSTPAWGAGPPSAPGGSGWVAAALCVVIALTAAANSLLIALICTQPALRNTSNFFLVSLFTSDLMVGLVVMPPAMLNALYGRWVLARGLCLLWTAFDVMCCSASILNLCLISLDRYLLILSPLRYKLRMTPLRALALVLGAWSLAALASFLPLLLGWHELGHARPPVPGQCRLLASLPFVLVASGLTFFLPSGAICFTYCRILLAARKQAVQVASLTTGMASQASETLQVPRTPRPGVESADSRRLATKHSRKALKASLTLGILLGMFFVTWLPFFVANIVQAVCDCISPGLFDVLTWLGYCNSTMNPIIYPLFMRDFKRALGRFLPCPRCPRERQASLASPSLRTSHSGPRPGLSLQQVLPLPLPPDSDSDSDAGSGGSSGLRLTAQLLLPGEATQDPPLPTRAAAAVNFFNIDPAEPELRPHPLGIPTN

[11] = target: 5-hydroxytryptamine receptor 4 (Cavia porcellus) (UniProt O70528); assay: Binding affinity to guinea pig serotonin 5HT4 receptor at 10 uM by radioligand binding assay; in short: as §1
[12] = target: 5-hydroxytryptamine receptor 2A (Rattus norvegicus) (UniProt P14842); assay: Binding affinity to rat non-selective serotonin 5HT2 receptor at 10 uM by radioligand binding assay; in short: as §1
[13] = target: 5-hydroxytryptamine receptor 3A (Homo sapiens) (UniProt P46098); assay: Binding affinity to human serotonin 5HT3 receptor at 10 uM by radioligand binding assay; in short: as §1
Sequence of 5-hydroxytryptamine receptor 3A (Homo sapiens) (P46098 whole entry): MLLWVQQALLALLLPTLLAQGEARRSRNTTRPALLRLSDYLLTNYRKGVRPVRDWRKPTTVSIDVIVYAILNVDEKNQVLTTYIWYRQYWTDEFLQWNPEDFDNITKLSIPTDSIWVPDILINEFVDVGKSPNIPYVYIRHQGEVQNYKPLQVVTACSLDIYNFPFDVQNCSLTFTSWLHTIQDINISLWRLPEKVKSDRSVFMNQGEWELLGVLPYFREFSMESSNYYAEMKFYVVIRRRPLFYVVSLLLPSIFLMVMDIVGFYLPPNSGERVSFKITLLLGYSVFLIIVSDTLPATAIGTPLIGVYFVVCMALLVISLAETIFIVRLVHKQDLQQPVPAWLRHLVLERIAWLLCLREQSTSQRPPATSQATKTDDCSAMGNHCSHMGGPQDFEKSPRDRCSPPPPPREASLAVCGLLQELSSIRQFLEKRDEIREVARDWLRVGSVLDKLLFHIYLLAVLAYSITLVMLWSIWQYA

Mesocricetus auratus = species on record: Mesocricetus auratus; assay: Binding affinity to syrian hamster ATP-sensitive potassium channel at 10 uM by radioligand binding assay
In short: (§2)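 Off-target radioligand binding panel: compound tested in duplicate at a single concentration of 10 μM in each assay. Activity is reported as percent inhibition of radioligand binding.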

[14] = target: Mu-type opioid receptor (Homo sapiens) (UniProt P35372); assay: Binding affinity to human mu opiate receptor at 10 uM by radioligand binding assay; in short: as §1
Sequence of Mu-type opioid receptor (Homo sapiens) (P35372 whole entry): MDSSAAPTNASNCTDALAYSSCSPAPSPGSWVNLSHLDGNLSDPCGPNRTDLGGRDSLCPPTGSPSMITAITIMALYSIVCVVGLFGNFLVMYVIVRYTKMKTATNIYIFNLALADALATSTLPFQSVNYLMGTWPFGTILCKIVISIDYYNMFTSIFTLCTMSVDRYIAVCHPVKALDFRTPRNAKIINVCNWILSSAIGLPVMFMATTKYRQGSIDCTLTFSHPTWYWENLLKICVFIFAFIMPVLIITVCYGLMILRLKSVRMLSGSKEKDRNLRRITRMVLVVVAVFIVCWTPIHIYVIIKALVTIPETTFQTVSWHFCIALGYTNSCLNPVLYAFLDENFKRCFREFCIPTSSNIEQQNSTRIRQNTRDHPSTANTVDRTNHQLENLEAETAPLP

[15] = target: Nociceptin receptor (Homo sapiens) (UniProt P41146); assay: Binding affinity to human ORL1 receptor at 10 uM by radioligand binding assay; in short: as §1
Homo sapiens = species on record: Homo sapiens; assay: Binding affinity to human nicotinic acetylcholine receptor at 10 uM by radioligand binding assay; in short: as §2
[16] = target: Neuropeptide Y receptor type 2 (Homo sapiens) (UniProt P49146); assay: Binding affinity to human Neuropeptide Y receptor Y2 at 10 uM by radioligand binding assay; in short: as §1
[17] = target: Neuropeptide Y receptor type 1 (Homo sapiens) (UniProt P25929); assay: Binding affinity to human Neuropeptide Y receptor Y1 at 10 uM by radioligand binding assay; in short: as §1
[18] = target: Muscarinic acetylcholine receptor M3 (Homo sapiens) (UniProt P20309); assay: Binding affinity to human muscarinic M3 receptor at 10 uM by radioligand binding assay; in short: as §1
Sequence of Muscarinic acetylcholine receptor M3 (Homo sapiens) (P20309 whole entry, looked up): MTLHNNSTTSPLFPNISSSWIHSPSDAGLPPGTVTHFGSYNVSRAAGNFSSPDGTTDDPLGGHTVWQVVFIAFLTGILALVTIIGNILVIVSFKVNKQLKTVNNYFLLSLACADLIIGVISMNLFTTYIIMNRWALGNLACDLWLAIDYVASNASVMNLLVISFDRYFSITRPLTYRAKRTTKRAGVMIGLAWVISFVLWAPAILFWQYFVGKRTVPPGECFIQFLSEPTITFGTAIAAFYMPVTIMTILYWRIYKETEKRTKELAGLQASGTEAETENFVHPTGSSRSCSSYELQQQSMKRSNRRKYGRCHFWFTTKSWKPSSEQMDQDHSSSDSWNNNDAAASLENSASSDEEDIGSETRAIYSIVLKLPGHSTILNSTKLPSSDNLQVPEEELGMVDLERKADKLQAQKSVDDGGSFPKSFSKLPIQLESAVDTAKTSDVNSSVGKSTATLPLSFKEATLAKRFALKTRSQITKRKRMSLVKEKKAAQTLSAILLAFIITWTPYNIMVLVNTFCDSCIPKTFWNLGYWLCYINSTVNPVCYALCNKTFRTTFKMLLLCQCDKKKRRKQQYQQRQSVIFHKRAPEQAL

[19] = target: Muscarinic acetylcholine receptor M2 (Homo sapiens) (UniProt P08172); assay: Binding affinity to human muscarinic M2 receptor at 10 uM by radioligand binding assay; in short: as §1
[20] = target: Histamine H3 receptor (Homo sapiens) (UniProt Q9Y5N1); assay: Binding affinity to human histamine H3 receptor at 10 uM by radioligand binding assay; in short: as §1
[21] = target: Melanocortin receptor 4 (Homo sapiens) (UniProt P32245); assay: Binding affinity to human melanocortin MC4 receptor at 10 uM by radioligand binding assay; in short: as §1
Sequence of Melanocortin receptor 4 (Homo sapiens) (P32245 whole entry): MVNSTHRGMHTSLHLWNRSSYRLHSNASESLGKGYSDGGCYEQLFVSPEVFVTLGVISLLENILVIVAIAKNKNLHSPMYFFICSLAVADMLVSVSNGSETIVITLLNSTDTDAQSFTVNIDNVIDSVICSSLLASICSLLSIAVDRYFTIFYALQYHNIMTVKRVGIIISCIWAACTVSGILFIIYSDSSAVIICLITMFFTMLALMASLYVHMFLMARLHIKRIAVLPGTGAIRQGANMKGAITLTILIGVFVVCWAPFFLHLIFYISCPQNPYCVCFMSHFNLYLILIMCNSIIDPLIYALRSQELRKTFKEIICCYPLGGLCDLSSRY

Rattus norvegicus [22] = species on record: Rattus norvegicus; assay: Binding affinity to rat strychnine-sensitive glycine receptor at 10 uM by radioligand binding assay; in short: as §2
Rattus norvegicus [23] = species on record: Rattus norvegicus; assay: Binding affinity to rat kainate receptor at 10 uM by radioligand binding assay; in short: as §2
Rattus norvegicus [24] = species on record: Rattus norvegicus; assay: Binding affinity to rat N-methyl D-aspartate receptor phencyclidine binding site at 10 uM by radioligand binding assay; in short: as §2
[25] = target: Glucocorticoid receptor (Homo sapiens) (UniProt P04150); assay: Binding affinity to human glucocorticoid receptor at 10 uM by radioligand binding assay; in short: as §1
[26] = target: Galanin receptor type 1 (Homo sapiens) (UniProt P47211); assay: Binding affinity to human GAL1 receptor at 10 uM by radioligand binding assay; in short: as §1
Rattus norvegicus [27] = species on record: Rattus norvegicus; assay: Binding affinity to rat non-selective GABAB receptor at 10 uM by radioligand binding assay; in short: as §2
Rattus norvegicus [28] = species on record: Rattus norvegicus; assay: Binding affinity to rat GABAA receptor agonist binding site at 10 uM by radioligand binding assay; in short: as §2
Rattus norvegicus [29] = species on record: Rattus norvegicus; assay: Binding affinity to rat GABAA receptor TBOB binding site at 10 uM by radioligand binding assay; in short: as §2
[30] = target: Estrogen receptor beta (Homo sapiens) (UniProt Q92731); assay: Binding affinity to human ERbeta at 10 uM by radioligand binding assay; in short: as §1
[31] = target: Corticotropin-releasing factor receptor 1 (Homo sapiens) (UniProt P34998); assay: Binding affinity to human CRF1 receptor at 10 uM by radioligand binding assay; in short: as §1
Sequence of Corticotropin-releasing factor receptor 1 (Homo sapiens) (P34998 whole entry): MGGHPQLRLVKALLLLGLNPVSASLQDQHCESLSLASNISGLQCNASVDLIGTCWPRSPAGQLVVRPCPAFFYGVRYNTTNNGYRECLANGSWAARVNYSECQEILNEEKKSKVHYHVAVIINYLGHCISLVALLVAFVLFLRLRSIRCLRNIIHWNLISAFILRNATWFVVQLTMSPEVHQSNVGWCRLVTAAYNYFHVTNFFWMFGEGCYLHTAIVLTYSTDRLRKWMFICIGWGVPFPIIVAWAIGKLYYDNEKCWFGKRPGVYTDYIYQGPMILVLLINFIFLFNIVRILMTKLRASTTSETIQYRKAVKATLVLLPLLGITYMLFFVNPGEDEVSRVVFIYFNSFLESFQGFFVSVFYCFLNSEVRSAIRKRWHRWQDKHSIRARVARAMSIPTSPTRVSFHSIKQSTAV

[32] = target: D(1A) dopamine receptor (Homo sapiens) (UniProt P21728); assay: Binding affinity to human dopamine D1 receptor at 10 uM by radioligand binding assay; in short: as §1
[33] = target: Gastrin/cholecystokinin type B receptor (Homo sapiens) (UniProt P32239); assay: Binding affinity to human CCK2 receptor at 10 uM by radioligand binding assay; in short: as §1
[34] = target: Cannabinoid receptor 1 (Homo sapiens) (UniProt P21554); assay: Binding affinity to human CB1 receptor at 10 uM by radioligand binding assay; in short: as §1
[35] = target: Cholecystokinin receptor type A (Homo sapiens) (UniProt P32238); assay: Binding affinity to human CCK1 receptor at 10 uM by radioligand binding assay; in short: as §1
Sequence of Cholecystokinin receptor type A (Homo sapiens) (P32238 whole entry): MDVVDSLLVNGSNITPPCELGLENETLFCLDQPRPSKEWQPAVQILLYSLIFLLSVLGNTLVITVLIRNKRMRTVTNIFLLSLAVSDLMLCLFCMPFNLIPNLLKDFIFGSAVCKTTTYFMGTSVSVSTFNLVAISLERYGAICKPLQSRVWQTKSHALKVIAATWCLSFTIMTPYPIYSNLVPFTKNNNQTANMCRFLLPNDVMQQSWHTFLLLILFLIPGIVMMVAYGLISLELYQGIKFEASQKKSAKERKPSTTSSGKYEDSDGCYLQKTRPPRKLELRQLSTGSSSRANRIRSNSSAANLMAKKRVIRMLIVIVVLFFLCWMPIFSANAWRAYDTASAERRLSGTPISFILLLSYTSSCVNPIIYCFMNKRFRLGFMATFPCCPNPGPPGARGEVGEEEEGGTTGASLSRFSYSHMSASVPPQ

Rattus norvegicus [36] = species on record: Rattus norvegicus; assay: Binding affinity to rat N-type calcium channel at 10 uM by radioligand binding assay; in short: as §2
Rattus norvegicus [37] = species on record: Rattus norvegicus; assay: Binding affinity to rat L-type calcium channel dihydropyridine binding site at 10 uM by radioligand binding assay; in short: as §2
[38] = target: Bombesin receptor subtype-3 (Homo sapiens) (UniProt P32247); assay: Binding affinity to human bombesin BB3 receptor at 10 uM by radioligand binding assay; in short: as §1
[39] = target: Type-2 angiotensin II receptor (Homo sapiens) (UniProt P50052); assay: Binding affinity to human angiotensin AT2 receptor at 10 uM by radioligand binding assay; in short: as §1
[40] = target: Type-1 angiotensin II receptor (Homo sapiens) (UniProt P30556); assay: Binding affinity to human angiotensin AT1 receptor at 10 uM by radioligand binding assay; in short: as §1
Sequence of Type-1 angiotensin II receptor (Homo sapiens) (P30556 whole entry): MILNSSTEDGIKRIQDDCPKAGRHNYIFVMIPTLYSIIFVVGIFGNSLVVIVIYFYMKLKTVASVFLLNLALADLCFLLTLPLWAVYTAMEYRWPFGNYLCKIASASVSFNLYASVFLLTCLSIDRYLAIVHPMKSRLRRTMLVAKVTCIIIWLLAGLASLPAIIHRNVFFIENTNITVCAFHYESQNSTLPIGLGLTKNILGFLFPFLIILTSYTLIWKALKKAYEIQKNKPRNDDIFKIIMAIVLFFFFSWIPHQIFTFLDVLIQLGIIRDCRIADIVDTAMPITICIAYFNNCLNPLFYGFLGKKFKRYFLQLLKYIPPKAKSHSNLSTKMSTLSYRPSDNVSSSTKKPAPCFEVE

[41] = target: Beta-2 adrenergic receptor (Homo sapiens) (UniProt P07550); assay: Binding affinity to human adrenergic beta2 receptor at 10 uM by radioligand binding assay; in short: as §1
[42] = target: Alpha-2A adrenergic receptor (Homo sapiens) (UniProt P08913); assay: Binding affinity to human adrenergic alpha2A receptor at 10 uM by radioligand binding assay; in short: as §1
Sequence of Alpha-2A adrenergic receptor (Homo sapiens) (P08913 whole entry): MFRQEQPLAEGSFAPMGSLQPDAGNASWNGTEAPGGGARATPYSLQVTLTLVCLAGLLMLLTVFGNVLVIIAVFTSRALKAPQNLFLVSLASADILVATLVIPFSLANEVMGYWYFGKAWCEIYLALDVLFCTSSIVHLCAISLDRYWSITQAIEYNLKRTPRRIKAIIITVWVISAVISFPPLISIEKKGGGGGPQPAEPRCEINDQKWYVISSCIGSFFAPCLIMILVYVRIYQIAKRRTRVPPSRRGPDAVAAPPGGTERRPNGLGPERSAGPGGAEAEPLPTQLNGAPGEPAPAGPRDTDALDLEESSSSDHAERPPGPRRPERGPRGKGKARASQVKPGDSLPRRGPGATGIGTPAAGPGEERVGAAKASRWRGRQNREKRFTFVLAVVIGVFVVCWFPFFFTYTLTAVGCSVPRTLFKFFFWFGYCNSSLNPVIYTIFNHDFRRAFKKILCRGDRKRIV

[43] = target: Beta-1 adrenergic receptor (Homo sapiens) (UniProt P08588); assay: Binding affinity to human adrenergic beta1 receptor at 10 uM by radioligand binding assay; in short: as §1
[44] = target: Adenosine receptor A2a (Homo sapiens) (UniProt P29274); assay: Binding affinity to human adenosine A2A receptor at 10 uM by radioligand binding assay; in short: as §1
[45] = target: Adenosine receptor A1 (Homo sapiens) (UniProt P30542); assay: Binding affinity to human adenosine A1 receptor at 10 uM by radioligand binding assay; in short: as §1
Sequence of Adenosine receptor A1 (Homo sapiens) (P30542 whole entry): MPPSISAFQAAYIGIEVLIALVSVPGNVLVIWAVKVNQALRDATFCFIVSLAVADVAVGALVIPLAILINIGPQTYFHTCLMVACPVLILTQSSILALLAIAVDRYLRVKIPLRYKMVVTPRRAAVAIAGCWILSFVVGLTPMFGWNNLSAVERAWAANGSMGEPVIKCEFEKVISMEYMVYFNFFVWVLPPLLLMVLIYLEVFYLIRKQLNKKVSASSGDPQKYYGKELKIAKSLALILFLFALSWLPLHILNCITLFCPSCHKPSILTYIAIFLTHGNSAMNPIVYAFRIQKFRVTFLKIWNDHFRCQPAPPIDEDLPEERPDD

[46] = target: Phosphodiesterase 4 (Homo sapiens) (UniProt P27815+Q08499+Q07343+Q08493); assay: Inhibition of human phosphodiesterase PDE4 at 10 uM; type: protein assay
[47] = Solubility of the compound at pH 2.5 by HPLC analysis; type: physicochemical; details: buffer
In short: (§3)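 Compound (1 mg) shaken in 0.4 mL buffered solution at pH 7.4 or pH 2.5, then centrifuged; dissolved compound in the supernatant quantified by HPLC.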

[48] = Displacement of [3H]batrachotoxin from rat brain sodium channel site 2; type: tissue-based
[49] = Solubility of the compound at pH 7.4 by HPLC analysis; type: physicochemical; details: buffer; in short: as §3
[50] = Metabolic stability in rat liver S9 fraction assessed as compound remaining at 1 uM after 30 mins in presence of NADPH; type: ADME, subcellular; details: read-out: Stability
Translocator protein [51] = target: Translocator protein (Rattus norvegicus, UniProt P16257); assay: Displacement of [3H]PK11195 from Sprague-Dawley rat kidney TSPO after 1 hr by liquid scintillation counting analysis
[52] = Metabolic stability in human liver S9 fraction assessed as compound remaining at 1 uM after 30 mins; type: ADME, subcellular; details: read-out: Stability
Translocator protein [53] = target: Translocator protein (Homo sapiens, UniProt P30536); assay: Displacement of [3H]PK11195 from TSPO in human U-87 MG cells after 1 hr by liquid scintillation counting analysis; type: cell-based
Sequence of Translocator protein (Homo sapiens, UniProt P30536) (P30536 whole entry): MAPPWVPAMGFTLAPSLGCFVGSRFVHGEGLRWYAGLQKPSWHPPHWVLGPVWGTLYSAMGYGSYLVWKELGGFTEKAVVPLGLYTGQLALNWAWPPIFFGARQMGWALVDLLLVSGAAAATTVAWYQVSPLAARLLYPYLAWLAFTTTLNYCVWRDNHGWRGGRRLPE

[54] = target: Amine oxidase [flavin-containing] A (Homo sapiens, UniProt P21397); assay: Inhibition of human MAO-A at 10 uM

With CN(C(=O)Cn1c(=O)oc2ccc(-c3cccnc3)cc21)c1ccc(C(F)(F)F)cc1 [listing 1 of 2 here] the Activity (Rattus norvegicus [1]) was “Active”, the inhibition (Rattus norvegicus [2]) was 0% and the inhibition [3] was “inactive”. For the same compound, the inhibition [4] was “inactive”, the inhibition [5] was “inactive” and the inhibition [6] was “inactive”. The inhibition [7] was “inactive”, the inhibition [8] was “inactive” and the inhibition [9] was “inactive”. The inhibition [10] was “inactive”, the inhibition [11] was “inactive” and the inhibition [12] was “inactive”. For the same compound, the inhibition [13] was “inactive”, the inhibition (Mesocricetus auratus) was “inactive” and the inhibition [14] was “inactive”. For the same compound, the inhibition [15] was “inactive”, the inhibition (Homo sapiens) was “inactive” and the inhibition [16] was “inactive”. For the same compound, the inhibition [17] was “inactive”, the inhibition [18] was “inactive” and the inhibition [19] was “inactive”. The inhibition [20] was “inactive”, the inhibition [21] was “inactive” and the inhibition (Rattus norvegicus [22]) was “inactive”. The inhibition (Rattus norvegicus [23]) was “inactive”, the inhibition (Rattus norvegicus [24]) was “inactive” and the inhibition [25] was “inactive”. The inhibition [26] was “inactive”, the inhibition (Rattus norvegicus [27]) was “inactive” and the inhibition (Rattus norvegicus [28]) was “inactive”. For the same compound, the inhibition (Rattus norvegicus [29]) was “inactive”, the inhibition [30] was “inactive” and the inhibition [31] was “inactive”. For the same compound, the inhibition [32] was “inactive”, the inhibition [33] was “inactive” and the inhibition [34] was “inactive”. For the same compound, the inhibition [35] was “inactive”, the inhibition (Rattus norvegicus [36]) was “inactive” and the inhibition (Rattus norvegicus [37]) was “inactive”. For the same compound, the inhibition [38] was “inactive”, the inhibition [39] was “inactive” and the inhibition [40] was “inactive”. The inhibition [41] was “inactive”, the inhibition [42] was “inactive” and the inhibition [43] was “inactive”. For the same compound, the inhibition [44] was “inactive”, the inhibition [45] was “inactive” and the inhibition [46] was “inactive”.
In the case of CN(C(=O)Cn1c(=O)oc2ccc(-c3cccnc3)cc21)c1ccc(C(F)(F)F)cc1 [listing 2 of 2 here], the solubility [47] is reported as 420 µg/mL (≈ 983 µM), the IC50 [48] is reported as > 10000 nM and the solubility [49] is reported as 1 µg/mL (≈ 2.34 µM). It also gave a remaining at 0.5 h, 1 µM [50] of 38%, a Ki (Translocator protein [51]) of 8.6 nM and a remaining at 0.5 h, 1 µM [52] of 84%. For the same compound, the Ki (Translocator protein [53]) was 8 nM and the “inhibition (INH)” value [54] was “Not Active”.
